High-throughput results from PubChem.
Jurkat NFkB inh = inhibitors of induced NF-kB luciferase reporter, primary screen, TCR NF-kB activation inhibitor project, cell-based, luminescence, uHTS. Jurkat, PMA/ionomycin-induced NF-kB luciferase reporter. inhibition, % at 4 µM. actives 0.53% (n = 330,000). AID 435003, 2010; in the data active means inhibition above about 50%
UPR CHOP act = activators of apoptotic CHOP UPR arm, primary screen, cell-based, CHO-CHOP luciferase reporter, luminescence, uHTS; UPR activation; percent of tunicamycin response over DMSO baseline; activation, % at 10 µM; actives 0.34% (n = 330,000); AID 449763, 2010;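 active means at 10 µM dose, activation of 40% or more, normalized to positive control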;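 further: 100% = tunicamycin at 10 µg/mL and 0% = DMSO alone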
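Material: CHO-CHOP cells, stable luciferase reporter of PERK-eIF2a-CHOP signalling; quantity: 500 reporter cells seeded per well; buffer or medium: F12 medium containing 10% fetal bovine serum; compound: one dose, 10 µM in 0.5% DMSO; incubation: 6 h compound treatment, 37 °C; measured by: Steady-Glo luciferase luminescence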
CHOP inhibitor = inhibitors of CHOP promoter induction, primary screen, cell-based, unfolded protein response, luciferase reporter. CHO-K1 CHOP-promoter luciferase, tunicamycin-induced, 15-18 h. AID 2732, 2010. inhibition, % at 10 µM. actives 3.8% (n = 220,000);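 active means compounds that reduced the stress-induced luciferase reporter signal by more than about 70% of percent inhibition, limit read from the data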;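 further: 0% = tunicamycin plus vehicle and 100% = wells without tunicamycin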
697 NFkB inh = inhibitors of PMA/ionomycin-induced NF-kB reporter, 697 cells, primary screen, B-cell NF-kB inhibitor project, cell-based, luminescence, uHTS; 697 B-cell NF-kB luciferase reporter, 16 h; actives 0.33% (n = 330,000); inhibition, % at 4 µM; in the data active means inhibition above about 35%
XBP1 UPR activ = activators of adaptive XBP1 UPR arm, primary screen, cell-based, CHO-XBP1 luciferase reporter, luminescence, uHTS. activation, % at 20 µM. IRE1-XBP1 UPR activation; percent of tunicamycin response, DMSO as zero. AID 463104, 2010. actives 0.33% (n = 330,000);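 active means versus positive control, 20 µM dose yields 30% or more activation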;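 further: 100% = tunicamycin at 10 µg/mL and 0% = DMSO only wells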
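Material: CHO cell line with stable XBP1 luciferase reporter; schedule: 16-18 h cell attachment at 37 °C, then 6 h compound exposure; signal: glow luminescence from Steady-Glo reagent; medium: serum-containing F12 medium, 10% FBS; benchmarks: tunicamycin 10 µg/mL and vehicle-only wells; read-out: percent activation relative to tunicamycin reference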
An asterisk follows results filed as active; . = not tested or not shown. Shown is part of a subset that was picked to be rich in hits.

SMILES	Jurkat NFkB inh	UPR CHOP act	CHOP inhibitor	697 NFkB inh	XBP1 UPR activ
N#C/C(=C/c1ccc(-c2ccc(S(N)(=O)=O)cc2)o1)c1nc2ccccc2s1	6.6	10.0	88.7*	-5.3	1.8
O=S(=O)(NCc1ccccc1)c1ccc(S(=O)(=O)N2CCCCC2)cc1	-0.6	1.4	72.0*	-26.3	-1.0
O=C1C(=O)N(Cc2cccnc2)C(c2cccc(Br)c2)/C1=C(/O)c1ccc2c(c1)OCO2 (centres undefined)	-1.1	0.2	.	-2.6	-1.0
O=[N+]([O-])c1ccc(Oc2ccc(S(=O)(=O)Nc3ccccc3)cc2)cc1	1.6	-2.2	71.0*	-26.7	-0.6
COc1ccc(C)cc1NC(=O)c1cc2ccccc2o1	-22.9	0.9	71.2*	-29.9	4.0
CCn1c(SCC(=O)Nc2ccc(NC(C)=O)cc2)nc2c1c(=O)n(C)c(=O)n2C	10.7	0.9	.	7.1	-5.8
CCOc1ncccc1C(=O)Nc1cc(S(=O)(=O)N(CC)CC)ccc1N1CCOCC1	-16.0	-1.0	.	-10.7	0.4
O=C(CNCC1CCCCC1)Nc1ccc(OC(F)(F)F)cc1	-1.8	-1.5	90.6*	16.8	0.9
CC(C)(Oc1ccc(Cl)cc1)C(=O)OCn1nnc2ccccc2c1=O	10.5	0.0	78.2*	-8.5	-1.5
CCCCCCCc1nc2c(=O)n(C)c3ccccc3c2o1	-4.8	1.3	88.8*	-19.4	1.7
Cc1[nH]nc(-c2ccc(OCc3cnn(-c4ccccc4)c3)cc2O)c1Oc1ccc(F)cc1	1.3	-1.8	67.5	-6.2	-2.4
COc1ccc(CC(=O)OCC(=O)NC(=O)NC23CC4CC(CC(C4)C2)C3)cc1	3.7	-0.9	95.7*	-13.5	-1.7
CCN1/C(=C/c2ccc3cc(C)ccc3[n+]2CC)Sc2cc(C)ccc21	.	.	81.7*	.	.
C=CCn1c(C)cc(C(=O)Cn2ncc(Cl)c(Cl)c2=O)c1C	.	.	75.1*	.	.
CCCn1c(SCc2ccc(Cl)cc2)nc2c1c(=O)[nH]c(=O)n2C	-2.5	1.1	81.8*	-40.3	18.8
CCN(CC(=O)Nc1ccc2c(c1)OCCO2)C(=O)c1cc(=O)[nH]c2ccccc12	-2.1	2.3	.	-1.9	-1.8
CC(=O)c1ccc(NC(=O)c2ccc(CNc3c(N4CCCC4)c(=O)c3=O)cc2)cc1	10.5	0.2	7.5	5.8	-0.5
CC(c1ccco1)N(C(=O)C12CC3(C)CC(C)(CC(C)(C3)C1)C2)c1ccccn1 (centres undefined)	6.4	-1.3	86.2*	2.0	-1.5
CC(=O)Nc1ccc(NC(=O)CSc2ccc(C(F)(F)F)cc2[N+](=O)[O-])cc1	4.3	-1.4	15.1	8.0	0.8
CCCCCCSc1nnc(-c2cnn(-c3ccccc3)c2-n2cccc2)n1C	1.9	-0.3	84.2*	1.1	-2.3
COc1ccc(C(CC(=O)c2ccccc2)C2CCCCC2=O)cc1 (centres undefined)	7.2	0.5	57.6	-22.1	1.8
Cc1cnc(NC(=O)c2ccc(-c3ccc([N+](=O)[O-])cc3)o2)s1	28.4	0.5	.	5.9	1.5
NC(=O)CC(NC(=O)c1ccc(Br)cc1)c1ccc(N2CCN(c3ccc(F)cc3)CC2)c([N+](=O)[O-])c1 (centres undefined)	10.2	-1.1	93.2*	12.7	-1.5
O=C(N/N=C/c1cccc(F)c1)c1c(O)c2c([nH]c1=O)CCCC2	-113.7	2.0	81.8*	-89.0	-5.7
Oc1ccc(/C=N/Nc2cc(N3CCOCC3)nc(N3CCOCC3)n2)cc1	-13.3	0.3	.	4.3	5.3
SMILES	Jurkat NFkB inh	UPR CHOP act	CHOP inhibitor	697 NFkB inh	XBP1 UPR activ
CC(CN1CCOCC1)OC(=O)c1ccc(Br)cc1 (centres undefined)	-10.2	7.4	91.8*	13.1	11.0
O=S(=O)(Cc1ccccc1)N1CCN(Cc2ccc(F)cc2Cl)CC1	13.0	0.6	.	-5.2	-2.9
CSc1cccc(NC(=O)C(C)Sc2ccc(C)cc2)c1 (centres undefined)	8.4	2.6	77.9*	9.8	-0.2
CSc1nnc(Cc2sc(-c3ccccc3)nc2-c2ccccc2)o1	4.2	3.3	82.9*	4.5	-0.2
O=c1[nH]c(=O)c2nc3c4ccccc4c4ccccc4c3nc2[nH]1	-7.5	3.5	77.6*	-21.3	1.7
O=C(COc1ccc(/C=N/NC(=O)c2ccccc2O)cc1)Nc1ccc([N+](=O)[O-])cc1	-7.1	2.9	90.5*	4.7	6.1
CC(=O)Nc1ccc(NC(=O)C/C(C)=N/NC(=O)C(=O)Nc2ccc(C)c(Cl)c2)cc1	-10.1	2.4	87.2*	-2.2	-5.3
CCCCSc1nnc(CCCCCNC(=O)OC(C)(C)C)o1	-0.9	-1.7	79.5*	2.1	-3.7
Cc1ccc(-n2ncc(N(C)C)c(Cl)c2=O)cc1	-85.8	-2.4	28.2	-132.7	-4.9
O=C(O)c1ccc(Oc2ccc(C(F)(F)F)cn2)cc1	-5.8	0.0	4.3	13.7	-1.7
Cc1nc(N2CCCCC2)c2c(C)c(C(=O)Nc3cccc(C(F)(F)F)c3)sc2n1	-15.0	-2.1	34.8	-11.1	-2.5
O=C(Cn1ncc(Cl)c(Cl)c1=O)c1ccc(Cl)cc1	.	.	102.3*	.	.
CC1OC(O[C@H]2CC[C@]3(C)C4C=C[C@]56OC[C@@]7(CC[C@@H](C)[C@H](C)C75)[C@H](O)C[C@@]6(C)[C@]4(C)CC[C@H]3C2(C)C)C(OC2OC(CO)C(O)C(O)C2OC2OCC(O)C(O)C2O)C(O)C1O (some centres undefined)	.	.	100.5*	.	.
COC(=O)c1cc(C#N)c(N2CC(C)OC(C)C2)nc1C (centres undefined)	-9.5	-2.1	8.9	10.0	-1.2
CCOC(=O)c1ccc2nc(NC(C)=O)sc2c1	.	.	-1.5	.	.
COc1ccccc1NC(=S)N(Cc1ccco1)Cc1cc2cccc(C)c2[nH]c1=O	1.4	5.7	-15.3	2.2	-2.4
O=C(Cc1ccccc1F)N1CCN(S(=O)(=O)c2ccc(Cl)cc2)CC1	-4.0	-1.3	.	5.6	-1.1
Cc1ccc(N2CN(S(=O)(=O)c3cccc([N+](=O)[O-])c3)c3nc4ccccc4nc32)cc1	-20.2	-0.9	.	-14.9	-3.9
CSC(=O)NC(=O)NC(=O)c1ccc([N+](=O)[O-])cc1	-35.2	2.3	-1.6	-9.6	0.1
CS(=O)(=O)c1[nH]nc(-c2ccccc2Cl)c1C#N	-1.0	-1.4	11.3	2.9	-1.7
C=CCn1c(=O)c2ccc(C(=O)NCc3ccccc3)cc2n(Cc2ccc(Cl)cc2)c1=O	4.2	4.1	86.5*	15.9	23.6
Cc1ccc(SC(C)C(=O)Nc2ccccc2-c2ccccc2)cc1 (centres undefined)	18.2	0.0	0.6	-17.1	1.4
COC(=O)[C@@H]1C[C@@H](c2ccccc2)[C@H](C)C1(C)C	7.2	-0.6	.	17.7	-1.8
CN(C)c1cccc(C(=O)Nc2nc3ccccc3[nH]2)c1	-71.6	-2.9	.	-157.9	-6.9
O=C(Nc1ccc(-c2nc3cc(Cl)ccc3c(=O)o2)cc1)c1ccco1	7.9	0.7	-10.0	18.8	-0.2
